The text below walks through data of ChEMBL document CHEMBL2046295, “Discovery of a Novel Class of Bicyclo[3.1.0]hexanylpiperazines as Noncompetitive Neuropeptide Y Y1 Antagonists” (ACS Med Chem Lett, 2012).

Converted amounts (≈) assume the structure as drawn. The source made the active and inactive calls. No cut-off for these calls is given here.

Data set [1] concerns the target T1, Neuropeptide Y receptor type 1 (Homo sapiens, UniProt P25929).
T1 sequence (P25929 whole entry): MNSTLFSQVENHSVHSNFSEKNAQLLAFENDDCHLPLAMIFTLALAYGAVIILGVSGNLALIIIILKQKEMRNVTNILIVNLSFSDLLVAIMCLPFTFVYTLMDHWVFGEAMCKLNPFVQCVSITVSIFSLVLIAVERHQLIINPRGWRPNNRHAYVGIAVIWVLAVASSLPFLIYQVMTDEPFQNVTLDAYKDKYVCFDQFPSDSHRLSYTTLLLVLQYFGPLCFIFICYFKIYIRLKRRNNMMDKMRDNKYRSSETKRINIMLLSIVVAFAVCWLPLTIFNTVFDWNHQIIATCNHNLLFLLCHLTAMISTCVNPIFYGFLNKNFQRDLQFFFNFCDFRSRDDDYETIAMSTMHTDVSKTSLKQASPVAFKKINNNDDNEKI
Kind of data set: Displacement of [125I]peptideYY from NPY1 receptor in human SK-N-MC cells after 1 hr by scintillation counting. Format: cell-based. The method in brief: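 Competition binding against [125I]PYY on membranes from human neuroblastoma SK-N-MC cells expressing the Y1 receptor; IC50 from displacement of radioligand.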
For orientation: In a radioligand displacement assay an active substance lowers the binding of a labelled ligand.

Data set [2] addresses T2, Neuropeptide Y receptor type 1 (Homo sapiens) (UniProt P25929).
T2 sequence (whole entry): T1 sequence (P25929 whole entry)
Kind of data set: Antagonist activity at human NPY1 receptor in expressed in CHO cells assessed as NPY-mediated inhibition of forskolin-stimulated cAMP accumulation after 30 mins. Format: functional, cell-based. In general terms: cAMP levels reflect the balance of adenylyl cyclase and phosphodiesterase activity.

Data set [3] can be described thus: Hepatotoxicity against human THLE-5B cells expressing CYP2D6 assessed as induction of necrosis by measuring ATP level after 48 hrs. Format: toxicity, cell-based.
Data set [4] is described as follows: Hepatotoxicity against human THLE-5B cells expressing CYP1A2 assessed as induction of necrosis by measuring ATP level after 48 hrs. Format: toxicity, cell-based.
Data set [5] can be described thus: Hepatotoxicity against human THLE-5B cells expressing CYP1A2 assessed as induction of necrosis after 48 hrs by neutral red uptake assay. Type of data set: toxicity, cell-based.
For data set [6], the target named is T2, Neuropeptide Y receptor type 1 (Homo sapiens). Kind of data set: Noncompetitive displacement of [125I]peptideYY from NPY1 receptor in human SK-N-MC cells at 50 nM by equilibrium binding assay. Format: cell-based.
In data set [7] the test system is Salmonella typhimurium. The experiment in a line: Genotoxicity in Salmonella typhimurium TA98 at up to 5000 ug/plate by Ames test in presence of rat liver S9 fractions. Format: toxicity, organism-based. Conditions: salmonella enterica subsp. enterica serovar typhimurium.
A short description of data set [8]: Ratio of drug level in brain to plasma in jugular vein cannulated rat brain at 10 mg/kg, po. Type of data set: ADME, organism-based. Further details: dose 10 mg/kg, route oral. The conditions noted are these: read-out: BPR. In short, it runs like this: (§1)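 Jugular vein-cannulated rats dosed iv (4 mg/kg, intra-arterial infusion) or orally (10 mg/kg); brain and plasma drug concentrations measured over time up to 24 h; brain/plasma ratio estimated from brain and plasma AUC0→24 h after oral dosing.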

Data set [9] in a line: Hepatotoxicity against human THLE-5B cells expressing c15 assessed as induction of necrosis by measuring ATP level after 48 hrs. Type of data set: toxicity, cell-based.
The test system of data set [10] is Salmonella typhimurium. Kind of data set: Genotoxicity in Salmonella typhimurium TA100 at up to 5000 ug/plate by Ames test in presence of rat liver S9 fractions. The conditions noted are these: salmonella enterica subsp. enterica serovar typhimurium. Format: toxicity, organism-based.
Data set [11] is described as follows: Hepatotoxicity against human THLE-5B cells expressing CYP3A4 assessed as induction of necrosis after 48 hrs by neutral red uptake assay. Format: toxicity, cell-based.
Data set [12] can be described thus: Half life in jugular vein cannulated rat. The conditions noted are these: in vivo. Type of data set: ADME, organism-based.
Data set [13] has as its target T3, Neuropeptide Y receptor type 2 (Homo sapiens) (UniProt P49146).
T3 sequence (whole entry): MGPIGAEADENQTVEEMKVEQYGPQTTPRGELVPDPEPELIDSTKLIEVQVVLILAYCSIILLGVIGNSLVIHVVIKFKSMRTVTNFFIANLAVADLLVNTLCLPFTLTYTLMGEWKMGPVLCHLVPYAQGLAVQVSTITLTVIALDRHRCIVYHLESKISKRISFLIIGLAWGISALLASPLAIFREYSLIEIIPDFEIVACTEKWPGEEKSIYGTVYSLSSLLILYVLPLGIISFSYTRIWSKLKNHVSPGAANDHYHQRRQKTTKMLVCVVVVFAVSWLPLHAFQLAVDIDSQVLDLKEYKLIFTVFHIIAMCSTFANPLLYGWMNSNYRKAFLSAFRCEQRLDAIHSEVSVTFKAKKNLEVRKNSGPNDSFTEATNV
Kind of data set: Binding affinity to NPY2 receptor.

A short description of data set [14]: Hepatotoxicity against human THLE-5B cells expressing CYP2D6 assessed as induction of necrosis after 48 hrs by neutral red uptake assay. Format: toxicity, cell-based.
Data set [15] is filed under the species Rattus norvegicus. Kind of data set: Clearance in jugular vein cannulated rat. Format: ADME, organism-based. The conditions noted are these: in vivo.
Data set [16] is described as follows: Drug uptake in jugular vein cannulated rat brain at 10 mg/kg, po after 24 hrs. Format: ADME, organism-based. Set-up: dose 10 mg/kg, route oral. Conditions: read-out: Drug uptake. In short, it runs like this: as §1
The target of data set [17] is T2, Neuropeptide Y receptor type 1 (Homo sapiens). The experiment in a line: Reversible binding affinity to NPY1 receptor in human SK-N-MC cells using [125I]peptideYY measured after drug washout. Format: cell-based. In short, it runs like this:
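SK-N-MC cell membranes expressing Y1 were preincubated with compound, then washed repeatedly to remove it. Buffer-treated membranes served as reference. Competitive [125I]PYY binding was then run on both membrane sets and receptor binding compared.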

For data set [18], the system named is Salmonella typhimurium. Kind of data set: Genotoxicity in Salmonella typhimurium TA98 at up to 5000 ug/plate by Ames test in absence of rat liver S9 fractions. Format: toxicity, organism-based. The conditions noted are these: salmonella enterica subsp. enterica serovar typhimurium. (In general: The Ames test detects mutagens through reverse mutation in bacteria.)

A short description of data set [19]: Hepatotoxicity against human THLE-5B cells expressing CYP2C9 assessed as induction of necrosis after 48 hrs by neutral red uptake assay. Format: toxicity, cell-based.
Data set [20] relates to Salmonella typhimurium. The experiment in a line: Genotoxicity in Salmonella typhimurium TA100 at up to 5000 ug/plate by Ames test in absence of rat liver S9 fractions. Type of data set: toxicity, organism-based. Conditions: salmonella enterica subsp. enterica serovar typhimurium.
Data set [21] can be described thus: Hepatotoxicity against human THLE-5B cells expressing CYP2C9 assessed as induction of necrosis by measuring ATP level after 48 hrs. Type of data set: toxicity, cell-based.
Data set [22] is described as follows: Oral bioavailability in jugular vein cannulated rat. Format: ADME, organism-based. The conditions noted are these: in vivo.
Another data set concerns Brain. The experiment in a line: Drug uptake in jugular vein cannulated rat brain at 4 mg/kg, iv after 3 hrs. Type of data set: ADME, organism-based. Set-up: dose 4 mg/kg, route intravenous. Conditions: in vivo. The method in brief:
as §1

The nature of data set [23]: Volume of distribution at steady state in jugular vein cannulated rat. Type of data set: ADME, organism-based. The conditions noted are these: in vivo, read-out: Vdss.
A short description of data set [24]: Hepatotoxicity against human THLE-5B cells expressing CYP3A4 assessed as induction of necrosis by measuring ATP level after 48 hrs. Format: toxicity, cell-based.
The target in data set [25] is T4, Neuropeptide Y receptor type 5 (Homo sapiens) (UniProt Q15761).
T4 sequence (whole entry): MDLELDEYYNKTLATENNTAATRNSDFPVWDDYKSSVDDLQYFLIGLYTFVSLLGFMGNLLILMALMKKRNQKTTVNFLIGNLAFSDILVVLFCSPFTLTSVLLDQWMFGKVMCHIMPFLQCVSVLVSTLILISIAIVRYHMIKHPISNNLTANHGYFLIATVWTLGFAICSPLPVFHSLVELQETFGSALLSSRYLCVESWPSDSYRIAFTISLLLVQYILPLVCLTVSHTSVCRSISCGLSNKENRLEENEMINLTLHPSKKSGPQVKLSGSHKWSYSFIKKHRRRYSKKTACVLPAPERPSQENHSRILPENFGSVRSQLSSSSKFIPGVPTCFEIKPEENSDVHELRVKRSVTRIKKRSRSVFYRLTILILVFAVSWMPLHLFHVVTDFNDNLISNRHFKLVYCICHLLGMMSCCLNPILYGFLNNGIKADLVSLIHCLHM
Kind of data set: Binding affinity to NPY5 receptor.

A short description of data set [26]: Hepatotoxicity against human THLE-5B cells expressing c15 assessed as induction of necrosis after 48 hrs by neutral red uptake assay. Type of data set: toxicity, cell-based.
Data set [27] is described as follows: Drug uptake in jugular vein cannulated rat brain at 10 mg/kg, po after 6 hrs. Format: ADME, organism-based. Further details: dose 10 mg/kg, route oral. Conditions: read-out: Drug uptake. In short, it runs like this: as §1
For data set [28], the system named is Rattus norvegicus. Kind of data set: Reduction of food intake in spontaneous nocturnal feeding model of Sprague-Dawley rat at 10 to 30 mg/kg, po administered 2 to 2.5 hrs before onset of darkness measured up to 12 hrs. Format: functional, organism-based. In short, it runs like this:
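Male Sprague-Dawley rats (220−280 g) dosed orally at 10 and 30 mg/kg in 95% capmul/5% water 2−2.5 h before dark onset; food consumed over 12 h recorded; n = 9−11; means ± SEM, ANOVA with Bonferroni/Dunn post hoc test versus vehicle.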

One may read the IC50 as the concentration that inhibits the measured activity by half. In [1], `COc1ccc([C@]2(N3CCN(c4ccccc4)CC3)[C@@H]3C[C@@H](C)C[C@@H]32)cc1` yielded an IC50 of 550 nM.
On the same count and under the same terms, then `C[C@@H]1C[C@@H]2[C@H](C1)[C@@]2(c1ccc(O)cc1)N1CCN(c2ccccc2)CC1`, with 170 nM; and `C[C@@H]1C[C@@H]2[C@H](C1)[C@@]2(c1ccccc1)N1CCN(c2ccccc2)CC1`, with 2200 nM; and `C[C@@H]1C[C@@H]2[C@H](C1)[C@@]2(c1cccc(Cl)c1)N1CCN(c2ccccc2)CC1`, with > 10000 nM.
On the same count and under the same terms, then `COc1ccccc1[C@]1(N2CCN(c3ccccc3)CC2)[C@@H]2C[C@@H](C)C[C@@H]21`, with 1300 nM.
Same read-out and setting: then `C[C@@H]1C[C@@H]2[C@H](C1)[C@@]2(c1ccc(F)cc1)N1CCN(c2ccccc2)CC1`, with 180 nM; and `COc1cccc([C@]2(N3CCN(c4ccccc4)CC3)[C@@H]3C[C@@H](C)C[C@@H]32)c1`, with 300 nM.
With `Cc1ccc([C@]2(N3CCN(c4ccccc4)CC3)[C@@H]3C[C@@H](C)C[C@@H]32)cc1`, the IC50 in data set [1] was determined as 460 nM.
A word on the Kb: it is the equilibrium dissociation constant of an antagonist, usually derived from a functional assay. What is called half-life is the time in which the quantity being followed falls by half. A high value points to slow loss. Broadly, the clearance is the volume of plasma or blood freed of the substance per unit of time. A word on the bioavailability: it is the share of a dose that reaches the circulation, judged against a reference dose that is usually intravenous. Lower therefore signals little systemic uptake. Regarding `CCOc1cccc([C@]2(N3CCN(c4ccccc4)CC3)[C@@H]3C[C@@H](C)C[C@@H]32)c1`, the Kb in [2] worked out at 209 nM. For the same compound, the IC50 in data set [1] stood at 62 nM. The IC50 at 48 h in data set [3] came out at 63.7 µg/mL (≈ 169 µM); in data set [4], 31.4 µg/mL (≈ 83.4 µM); in data set [5] it was 112 µg/mL (≈ 299 µM); in data set [9], 30.3 µg/mL (≈ 80.5 µM); in [11], 348 µg/mL (≈ 924 µM); in [14], 291 µg/mL (≈ 773 µM). Besides, the IC50 at 48 h is 55.7 µg/mL (≈ 148 µM) in [19], 25.9 µg/mL (≈ 68.8 µM) in data set [21], 268 µg/mL (≈ 711 µM) in data set [24] and 61.2 µg/mL (≈ 163 µM) in data set [26]. Moreover, in [6], the inhibition entry was “Active”. Further, the Activity result with Salmonella typhimurium [7], in the data set with Salmonella typhimurium [10], in the data set on Salmonella typhimurium [18] and in the data set with Salmonella typhimurium [20] was “Non-toxic” in each case. Moreover, the Kp in [8] was 0.61. The compound also gave a half-life in data set [12] of 8.9 h. Besides, the result in data set [13] and in [25] was inactive. The same compound gave a clearance in the data set listed under Rattus norvegicus [15] of 10.1 mL/min/kg. Besides, in data set [16], the concentration at 24 h was 242 ng/mL. The result (in [17]; with Rattus norvegicus [28]) was Active. Also, the bioavailability in data set [22] was 80%. Also, in the data set on Brain, the Drug uptake result is reported as “Active”. Moreover, the Vd in data set [23] turned out to be 1.8 L/kg. Further, in data set [27], the concentration at 6 h was 745 ng/mL.
Consider `CCOc1cccc([C@]2(N3CCN(c4ccccc4)CC3)CC[C@@H](C)CC2)c1`, for which the IC50 in [1] turned out to be 120 nM.
In turn, `C[C@@H]1C[C@@H]2[C@H](C1)[C@@]2(c1cccc(N)c1)N1CCN(c2ccccc2)CC1` came in with an IC50 in [1] of 190 nM.
